Experimental data: article PMC3625458 (Journal of medicinal chemistry, 2013)
Entries after “also recorded” stand apart in the source; their conditions may differ.

Experiments:
[1] = In vitro microsome stability assay; type: in vitro ADME; conditions: rat, liver microsomes
[2] = system: T. gondii highly virulent RH strain; conditions: cited from earlier work
[3] = system: T. gondii 2F clone of the type I RH strain in HFF cells; experiment: Inhibition of parasite growth in vitro in HFF monolayers; type: cell-based, Toxoplasma gondii
[4] = system: T. gondii type II Pru-LUC strain; experiment: Murine infection model of toxoplasmosis; type: in vivo, mouse; conditions: 30 days post-infection, 5 mg/kg daily i.p. for 10 days
CDPK1 G128M = CDPK1 G128M (Toxoplasma gondii, UniProt Q9BJF5, G128M); experiment: CDPK1 G128M mutant kinase assay, syntide-2 peptide ELISA; type: biochemical
CDPK1 G128T = CDPK1 G128T (Toxoplasma gondii, UniProt Q9BJF5, G128T); experiment: CDPK1 G128T mutant kinase assay, syntide-2 peptide ELISA; type: biochemical
[5] = biological target: human calmodulin dependent kinase II alpha (αCaMKII) (Homo sapiens, UniProt Q9UQM7); experiment: CaM Kinase II Assay CycLex kit; type: biochemical
Outline: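 Human αCaMKII activity measured with a commercial CaM kinase II assay kit following the maker's recommendations. Test compound in serial dilutions; all samples run in triplicate. Data normalized and log-transformed, then fit by non-linear regression to a sigmoidal dose-response curve with variable slope to obtain IC50.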

CDPK1 G128S = CDPK1 G128S (Toxoplasma gondii, UniProt Q9BJF5, G128S); experiment: CDPK1 G128S mutant kinase assay, syntide-2 peptide ELISA; type: biochemical
CDPK1 G128A = CDPK1 G128A (Toxoplasma gondii, UniProt Q9BJF5, G128A); experiment: CDPK1 G128A mutant kinase assay, syntide-2 peptide ELISA; type: biochemical

`CC(C)(C)n1nc(Cc2cc(Cl)ccc2F)c2c(N)ncnc21` [Compound 10] showed a microsomal CLint [1] of 250 µL/min/mg.

`CC(C)n1nc(C(F)c2cccc(Cl)c2Cl)c2c(N)ncnc21` (centres unmarked) [Compound 26] gave a microsomal CLint [1] of 107 µL/min/mg.

With `CC(C)(C)n1nc(Cc2cccc(Cl)c2F)c2c(N)ncnc21` [Compound 18] the microsomal CLint [1] was greater than 350 µL/min/mg.

In the case of `CC(C)(C)n1nc(Cc2cccc3ccccc23)c2c(N)ncnc21` [Compound 6, 1-napthylmethyl-PP], the parasite burdens ([2]; 10-fold higher doses, i.p. inoculation) is listed as “modest reduction in parasite burdens” and the “protection against lethal challenge” value ([2]; oral administration, RH strain) is listed as “failed to protect”.

In the case of `CCc1nc(N)nc(N)c1-c1ccc(Cl)cc1` [pyrimethamine, reference compound], the “treatment time required to demonstrate potent inhibition of growth” value ([3]; 4 h vs 24 h treatment, growth to 72 h) is reported as “at least 24 h”.

In the case of `CC(C)(C)n1nc(Cc2cccc(Cl)c2)c2c(N)ncnc21` [Compound 3, 3-chloro-benzyl pyrazolo [3,4-d] pyrimidine], the “brain tissue cyst burden in surviving mice” value (from here on “brain tissue cyst burden”) [4] is reported as “considerable variation in the reduction of cyst numbers”.

For `CC(C)n1nc(Cc2cccc(Cl)c2Cl)c2c(N)ncnc21` [Compound 11], the microsomal CLint [1] was 190 µL/min/mg and the “brain tissue cyst burden” value [4] was “considerable variation in the reduction of cyst numbers”.

`CC(C)(C)n1nc(Cc2ccc(F)c(Cl)c2)c2c(N)ncnc21` [Compound 20] showed a microsomal CLint [1] greater than 350 µL/min/mg.

`CC(C)n1nc(Cc2cc(F)cc(Cl)c2)c2c(N)ncnc21` [Compound 21] showed a microsomal CLint [1] greater than 350 µL/min/mg.

In the case of `Cc1cccc(Cc2nn(C(C)(C)C)c3ncnc(N)c23)c1` [Compound 1, 3-methyl-benzyl pyrazolo [3,4-d] pyrimidine], the IC50 (CDPK1 G128M) is reported as greater than 10000 nM, the “sensitivity of Met gatekeeper TgCDPK1” value (CDPK1 G128M; Gly to Met) is reported as “completely insensitive” and the IC50 (CDPK1 G128T) is reported as 222 ± 43.7 nM. The “additional decrease in inhibition” value (CDPK1 G128T; Gly to Thr, relative to Ala or Ser) was 10 fold, the “microsome stability” value [1] was “extremely unstable; also recorded: poor microsome stability” and the IC50 [5] was greater than 10000 nM. The “sensitivity of human CamKIIα” value ([5]; Phe gatekeeper) was “completely resistant”, the IC50 (CDPK1 G128S) was 22.9 ± 7.5 nM and the “shift in potency vs Gly gatekeeper” value (CDPK1 G128S; Gly to Ser) was 3-5 fold. The IC50 (CDPK1 G128A) was 13.7 ± 7.1 nM and the “shift in potency vs Gly gatekeeper” value (CDPK1 G128A; Gly to Ala) was 3-5 fold.

For `CC(C)(C)n1nc(Cc2cc(F)cc(F)c2)c2c(N)ncnc21` [Compound 24], the “brain tissue cyst burden” value ([4]; 5 mg/kg) was “much more potent and uniform protection; also recorded: most effective in reducing the chronic burden of CNS infection”.

For `CC(C)n1nc(C(O)c2cccc(Cl)c2Cl)c2c(N)ncnc21` (centres unmarked) [Compound 25], the “activity against T. gondii” value [3] was “inactive” and the microsomal CLint [1] was 68 µL/min/mg.

Work on `CC(C)(C)n1nc(Cc2cccc(Br)c2)c2c(N)ncnc21` [Compound 4, 3-bromo-benzyl pyrazolo [3,4-d] pyrimidine] yielded a microsomal CLint [1] greater than 350 µL/min/mg.
